Drawing on ChEMBL document CHEMBL1147340, “1H- and 13C-nmr assignments of phyllanthin and hypophyllanthin: lignans that enhance cytotoxic responses with cultured multidrug-resistant cells” (J Nat Prod, 1993), this text covers EC50, IC50 and ED50 for two compounds.

One experiment has as its system P388. Nature of the experiment: Cytotoxicity against mouse P388 cells after 2 to 4 days by SRB assay. It counts as functional. As to conditions: read-out: ED50 (the source's name). The method in brief:
(§1)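 Test compounds in 10% DMSO added to cell suspensions and incubated 2–4 days at 37° (100% humidity, 5% CO2). Cells fixed with cold 50% TCA for 1 h at 4°, stained with sulforhodamine B, washed with 1% HOAc and solubilized in 10 mM Tris base. OD read at 515 nm; percent growth calculated relative to controls. Top concentration tested 20 μg/ml.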
For orientation: In SRB staining, fixed cells bind dye roughly in proportion to their protein.

Experiment [1] in a line: Cytotoxicity against human BCA1 cells after 2 to 4 days by SRB assay. The experiment is classed as functional. As to conditions: read-out: ED50 (the source's name). The gist of the method: as §1
A short description of experiment [2]: Cytotoxicity against human LUC1 cells after 2 to 4 days by SRB assay. The experiment is classed as functional. As to conditions: read-out: ED50 (the source's name). The gist of the method:
as §1

A further experiment relates to SK-MEL-2. Nature of the experiment: Cytotoxicity against human SK-MEL-2 cells after 2 to 4 days by SRB assay. It counts as functional. As to conditions: read-out: ED50 (the source's name). The gist of the method: as §1
The subject of another experiment is Col2. Briefly: Cytotoxicity against human Col2 cells after 2 to 4 days by SRB assay. The experiment is classed as functional. As to conditions: read-out: ED50 (the source's name). The gist of the method: as §1
In the next experiment the test system is A-431. Briefly: Cytotoxicity against human A431 cells after 2 to 4 days by SRB assay. It counts as functional. As to conditions: read-out: ED50 (the source's name). The gist of the method:
as §1

The test system of the next experiment is LNCaP. Nature of the experiment: Cytotoxicity against human LNCAP cells after 2 to 4 days by SRB assay. It counts as functional. The conditions noted are these: read-out: ED50 (the source's name). The gist of the method: as §1
The test system of another experiment is ZR-75-1. Nature of the experiment: Cytotoxicity against human ZR-75-1 cells after 2 to 4 days by SRB assay. It counts as functional. The conditions noted are these: read-out: ED50 (the source's name). The gist of the method:
as §1

Experiment [3] is described as follows: Cytotoxicity against drug-sensitive human KB3 cells after 2 to 4 days by SRB assay. The conditions noted are these: read-out: ED50 (the source's name). It counts as functional. The gist of the method: as §1
A short description of experiment [4]: Cytotoxicity against multidrug-resistant human KBV1 cells after 2 to 4 days by SRB assay in absence of vinblastine. The experiment is classed as functional. As to conditions: KB-V1, read-out: ED50 (the source's name). The method in brief: (§2)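 SRB growth assay on KB-V1 cells (compounds in 10% DMSO, 2–4 days at 37°, 5% CO2, TCA fixation, OD 515 nm, percent growth versus controls). Cells were given a range of compound concentrations, either alone or together with 1 μg/ml vinblastine.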

Experiment [5] in a line: Cytotoxicity against multidrug-resistant human KBV1 cells after 2 to 4 days by SRB assay in presence of vinblastine. The experiment is classed as functional. The conditions noted are these: KB-V1, read-out: ED50 (the source's name). The method in brief:
as §2

Experiment [6] can be described thus: (§3) Displacement of [3H]vinblastine from p-glycoprotein in multidrug-resistant human KBV1 cell membrane vesicles by liquid scintillation counting. The experiment is classed as cell membranes. The method in brief: (§4)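 Membrane vesicles were made from KB-V1 cells by homogenization, a 35% sucrose cushion and 100,000 × g pelleting. Incubated 20 min at room temperature, then filtered onto BSA-prewashed glass fiber. Nonspecific binding taken with 1 mM unlabeled vinblastine. Read by scintillation counting and expressed as percent.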
On the technique in general: Loss of bound radioactivity is the signal in a displacement assay; it reports binding, not function.

A short description of experiment [7]: Cytotoxicity against multidrug-resistant human KBV1 cells at 1 ug/mL after 2 to 4 days by SRB assay in presence of vinblastine. The experiment is classed as functional. As to conditions: KB-V1, read-out: ED50 (the source's name).
The subject of the next experiment is KBV1. The experiment is described as §3. It counts as cell membranes. The method in brief:
as §4

SMILES strings stand for the structures. Converted amounts (≈) assume the structure as drawn. Where only a bound is given, the exact number is not on record here.

The term IC50 denotes the concentration needed to halve the response being measured. Higher therefore signals lower potency. For the compound `COC[C@@H]1Cc2cc(OC)c3c(c2[C@H](c2ccc(OC)c(OC)c2)[C@H]1COC)OCO3` [HYPOPHYLLANTHIN], the EC50 (with P388; in experiment [1]; in experiment [2]; with SK-MEL-2; in the experiment on Col2; in the experiment with A-431) was > 20 µg/mL each time. In addition, the EC50 in the experiment on LNCaP was > 20 µg/mL; with ZR-75-1, > 20 µg/mL; in [3], > 20 µg/mL; in experiment [4] it was > 20 µg/mL; in experiment [5] it was 3.8 µg/mL. Also, the IC50 in experiment [6] was > 160 µg/mL.

With `COC[C@H](Cc1ccc(OC)c(OC)c1)[C@H](COC)Cc1ccc(OC)c(OC)c1` [PHYLLANTHIN], the EC50 (with P388; in experiment [1]; in experiment [2]; in the experiment with SK-MEL-2; in the experiment with Col2; in the experiment with A-431) was > 20 µg/mL each time. Further, the EC50 with LNCaP is > 20 µg/mL; in the experiment with ZR-75-1, > 20 µg/mL; in [3], > 20 µg/mL; in experiment [4], 9 µg/mL (≈ 21.5 µM); in experiment [7] it was 2.1 µg/mL. The compound also gave an IC50 in experiment [6] of 28 µg/mL (≈ 66.9 µM). Besides, in the experiment with KBV1, the ED50 entry is “Dose-dependent effect”.
